What all share (type): ADME, cell-based
One data set has as its target T1, OATP1B1 (Homo sapiens, UniProt Q9Y6L6).
T1 sequence (Q9Y6L6 whole entry): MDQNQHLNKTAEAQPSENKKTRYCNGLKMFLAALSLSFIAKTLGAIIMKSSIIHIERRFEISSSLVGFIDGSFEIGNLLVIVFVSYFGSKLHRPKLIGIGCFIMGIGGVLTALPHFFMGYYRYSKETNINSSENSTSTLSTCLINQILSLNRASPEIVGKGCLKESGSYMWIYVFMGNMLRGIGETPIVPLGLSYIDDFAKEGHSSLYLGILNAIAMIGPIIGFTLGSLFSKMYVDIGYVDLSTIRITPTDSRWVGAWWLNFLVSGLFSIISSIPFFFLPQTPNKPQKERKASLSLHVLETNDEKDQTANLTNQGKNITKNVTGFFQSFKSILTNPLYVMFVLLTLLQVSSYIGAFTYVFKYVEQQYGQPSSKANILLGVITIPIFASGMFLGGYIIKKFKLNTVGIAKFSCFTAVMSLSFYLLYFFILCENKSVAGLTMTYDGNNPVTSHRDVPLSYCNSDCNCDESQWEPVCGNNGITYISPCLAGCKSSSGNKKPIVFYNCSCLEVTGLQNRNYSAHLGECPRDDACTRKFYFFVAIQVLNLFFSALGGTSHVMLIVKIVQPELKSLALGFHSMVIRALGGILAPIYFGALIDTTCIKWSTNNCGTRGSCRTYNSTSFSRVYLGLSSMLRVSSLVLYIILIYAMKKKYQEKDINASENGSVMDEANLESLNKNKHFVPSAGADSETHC
As to the kind of experiment: Drug uptake by human hepatic OATP1B1 transporter expressed in HEK293 cells at 10 uM relative to wild type HEK293 cells. As to conditions: HEK293 cells expressing OATP1B1, read-out: FC. In a few lines:
(§1)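 Individual hepatic OATP transporters were over-expressed in CHO or HEK293 cells: rat rOatp1a1, rOatp1a4 and rOatp1b2, and human hOATP1B1, hOATP1B3 and hOATP2B1. Substrate uptake is expressed as fold difference relative to the wild-type parental line. Rosuvastatin/pravastatin served as positive control and midazolam as negative control in each assay.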

The next data set has as its system Hepatocyte. As to the kind of experiment: Drug uptake in sandwich-cultured rat hepatocytes assessed per mg of protein at 1 uM. In a few lines:
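Rat or human hepatocytes were cultured in sandwich configuration with a Matrigel overlay and compound uptake was measured. Active uptake was assessed by inhibition with the pan-OATP inhibitor rifamycin SV. Rosuvastatin/pravastatin served as positive control and midazolam as negative control.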

For the next data set, the target named is T2, OATP1A4 (Rattus norvegicus, UniProt O35913).
T2 sequence (O35913 whole entry): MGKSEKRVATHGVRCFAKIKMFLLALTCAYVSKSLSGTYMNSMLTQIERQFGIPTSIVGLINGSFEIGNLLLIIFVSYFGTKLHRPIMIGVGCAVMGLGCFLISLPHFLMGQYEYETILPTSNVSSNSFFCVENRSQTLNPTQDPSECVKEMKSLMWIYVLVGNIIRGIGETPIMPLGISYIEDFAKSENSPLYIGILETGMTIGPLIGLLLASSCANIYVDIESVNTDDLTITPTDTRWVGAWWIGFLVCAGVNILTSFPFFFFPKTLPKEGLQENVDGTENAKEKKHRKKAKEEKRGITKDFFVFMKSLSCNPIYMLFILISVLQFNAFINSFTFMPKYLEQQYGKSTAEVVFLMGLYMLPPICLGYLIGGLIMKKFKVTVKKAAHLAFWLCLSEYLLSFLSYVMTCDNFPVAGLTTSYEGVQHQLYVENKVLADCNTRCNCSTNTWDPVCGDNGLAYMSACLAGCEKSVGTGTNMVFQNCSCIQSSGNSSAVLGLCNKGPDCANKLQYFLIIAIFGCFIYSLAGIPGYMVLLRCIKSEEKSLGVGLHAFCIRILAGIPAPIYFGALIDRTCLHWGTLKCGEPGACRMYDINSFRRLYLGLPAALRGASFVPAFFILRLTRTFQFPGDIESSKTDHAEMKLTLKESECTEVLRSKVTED
As to the kind of experiment: Drug uptake by rat hepatic OATP1A4 transporters expressed in CHO cells at 1 uM relative to wild type CHO cells. The following applies: CHO cells expressing rat OATP1A4, read-out: FC. A digest of the protocol:
as §1

The next data set addresses T3, OATP1B2 (Rattus norvegicus, UniProt Q9QZX8).
T3 sequence (Q9QZX8 whole entry): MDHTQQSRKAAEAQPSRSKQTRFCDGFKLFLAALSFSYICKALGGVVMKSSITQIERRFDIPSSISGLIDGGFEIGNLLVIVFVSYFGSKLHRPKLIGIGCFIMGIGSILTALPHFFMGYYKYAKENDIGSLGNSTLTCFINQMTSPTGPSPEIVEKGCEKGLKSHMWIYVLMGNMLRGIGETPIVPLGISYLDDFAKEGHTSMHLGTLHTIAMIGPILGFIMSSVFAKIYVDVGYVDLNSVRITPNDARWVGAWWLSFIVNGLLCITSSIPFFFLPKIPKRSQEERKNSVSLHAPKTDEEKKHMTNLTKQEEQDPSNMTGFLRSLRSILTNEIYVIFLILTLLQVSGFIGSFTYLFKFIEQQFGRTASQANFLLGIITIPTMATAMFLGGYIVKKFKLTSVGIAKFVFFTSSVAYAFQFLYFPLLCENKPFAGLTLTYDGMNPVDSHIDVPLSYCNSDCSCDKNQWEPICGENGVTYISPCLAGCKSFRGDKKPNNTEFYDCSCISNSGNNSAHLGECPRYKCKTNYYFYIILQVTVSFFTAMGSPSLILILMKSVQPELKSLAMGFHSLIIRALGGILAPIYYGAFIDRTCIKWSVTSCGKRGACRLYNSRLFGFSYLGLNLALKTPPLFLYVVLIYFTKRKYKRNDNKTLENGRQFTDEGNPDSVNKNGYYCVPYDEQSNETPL
As to the kind of experiment: Drug uptake by rat hepatic OATP1B2 transporters expressed in CHO cells at 1 uM relative to wild type CHO cells. The following applies: CHO cells expressing rat OATP1B2, read-out: FC. In a few lines: as §1

As for `O=C([O-])C[C@H](O)C[C@H](O)CCn1c(-c2ccc(F)cc2)nc(C(=O)NCc2cccc(F)c2)c1C1CC1.[Na+]`, on OATP1B1, the uptake ratio at 10 µM is 84.9. In the data set on Hepatocyte, this molecule came in with a Drug uptake of 17 pmol/min/mg. Further, the uptake ratio at 1 µM worked out at 4.4 on OATP1A4 and 1.8 on OATP1B2.
For `Cc1ccc(CNC(=O)c2nn(-c3ccc(F)cc3)c(CC[C@@H](O)C[C@@H](O)CC(=O)O)c2C(C)C)cc1` the same measures were 18.4, 14 pmol/min/mg, 2.7 and 2.9.
Consider `Cc1ncc2n1-c1ccc(Cl)cc1C(c1ccccc1F)=NC2` [MIDAZOLAM], for which the uptake ratio at 10 µM on OATP1B1 was 0.9. Also, the uptake ratio at 1 µM at OATP1A4 turned out to be 0.93; at OATP1B2 it was 1.1.
For `CC[C@H](C)C(=O)O[C@H]1C[C@H](O)C=C2C=C[C@H](C)[C@H](CC[C@@H](O)C[C@@H](O)CC(=O)O)[C@H]21` [PRAVASTATIN] the same measures were 223, 1.5 and 3.6.
As to `CC(C)c1nc(N(C)S(C)(=O)=O)nc(-c2ccc(F)cc2)c1/C=C/[C@@H](O)C[C@@H](O)CC(=O)O` [ROSUVASTATIN], the uptake ratio at 10 µM on OATP1B1 was 69.6. Besides, the Drug uptake with Hepatocyte stood at 24 pmol/min/mg. For the same molecule, the uptake ratio at 1 µM on OATP1A4 was found to be 8.6.

Values taken from ChEMBL document CHEMBL1781963, “Discovery of novel hepatoselective HMG-CoA reductase inhibitors for treating hypercholesterolemia: a bench-to-bedside case study on tissue selective drug distribution” (Bioorg Med Chem Lett, 2011).
